Measured values as given in ChEMBL document CHEMBL4346668, “Novel multitarget inhibitors with antiangiogenic and immunomodulator properties” (Eur J Med Chem, 2019).

Tests used:
HMEC-1 [1] = experiment: Antiangiogenic activity against HMEC1 cells assessed as inhibition of tube formation incubated for 20 hrs by matrigel based tube formation assay; format: functional, Homo sapiens
Outline: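 HMEC-1 cells in EGM-2MV medium seeded at 2 x 10⁴ cells/well on Matrigel (10 mg/mL, gelled 30 min at 37°C) and attached for 30 min. Compounds were added at different concentrations and tube formation was assessed after 20 h at 37°C. The minimum concentration at which inhibition began was reported. Data representative of three experiments.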

HeLa = experiment: Antiproliferative activity against human HeLa cells incubated for 2 days by MTT assay; format: functional, cell-based; details: 48 h
Outline: (§1)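 MTT assay. Cells seeded at 3 × 10³/well (HeLa, A549, HMEC-1, HEK-293) or 5 × 10³/well (HT-29, MCF-7) in their growth media with serial compound dilutions from 10 mM DMSO stocks. Incubated 2 days at 37 °C, 5% CO₂, then MTT added for 3 h and formazan dissolved in DMSO. A540 read and viability expressed versus untreated cells. IC₅₀ determined graphically; three independent experiments.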

A549 [2] = experiment: Induction of apoptosis in human A549 cells assessed as apoptotic cells at 100 uM incubated for 24 hrs by FITC-Annexin V staining based flow cytometric analysis (reference value: 20%); format: functional
A549 [3] = experiment: Immunomodulatory activity in human A549 cells assessed as reduction in PD-L1 expression level at 100 uM incubated for 24 hrs by ELISA relative to control; format: functional; set-up: scale not given: the % may be the effect or the level left
Outline: (§2)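 A549 cells (3·10⁵/well) treated 24 h with compound; final concentration 100 µM for some compounds and 15 µM for others per table footnote. Lysates protein-normalized by Bradford, and PD-L1 and c-Myc quantified by commercial ELISA kits as % of DMSO-treated cells. Mean ± SD of three experiments.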

HT-29 [4] = experiment: Antiproliferative activity against human HT-29 cells incubated for 2 days by MTT assay; format: functional, cell-based; details: HT-29, 48 h; outline: as §1
A549 [5] = experiment: Effect on VEGFR2 in human A549 cells assessed as total VEGFR2 level at 10 uM incubated for 24 hrs by flow cytometric analysis relative to control; format: functional
A549 [6] = experiment: Antiproliferative activity against human A549 cells incubated for 2 days by MTT assay; format: functional, cell-based; details: A549, 48 h; outline: as §1
MCF7 = experiment: Antiproliferative activity against human MCF7 cells incubated for 2 days by MTT assay; format: functional, cell-based; details: MCF7, 48 h; outline: as §1
HMEC-1 [7] = experiment: Antiproliferative activity against HMEC1 cells incubated for 2 days by MTT assay; format: cell-based; details: Homo sapiens, HMEC-1, 48 h; outline: as §1
HEK293 = experiment: Antiproliferative activity against HEK293 cells incubated for 2 days by MTT assay; format: cell-based; details: Homo sapiens, HEK293, 48 h; outline: as §1
A549 [8] = experiment: Effect on VEGFR2 in human A549 cells assessed as membrane VEGFR2 level at 10 uM incubated for 24 hrs by flow cytometric analysis relative to control; format: functional
Outline: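 A549 cells incubated 24 h with compound at 10 µM. Membrane VEGFR-2 (fixed cells) and total VEGFR-2 (permeabilized or lysate) stained with Alexa Fluor 647 anti-CD309 and quantified by flow cytometry relative to DMSO control; mean ± SD of three experiments.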

A549 [9] = experiment: Immunomodulatory activity in human A549 cells assessed as reduction in c-Myc expression level at 100 uM incubated for 24 hrs by ELISA relative to control; format: functional; set-up: scale not given: the % may be the effect or the level left; outline: as §2
HT-29 [10] = experiment: Antiproliferative activity against human HT-29 cells at 200 uM incubated for 24 hrs in presence of Jurkat T cells by trypan blue staining based Neubauer chamber method relative to control; format: functional
Outline: (§3)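 Co-culture of 5 × 10⁴ tumor cells/well with 2 × 10⁵ PD-1-expressing Jurkat T cells in 1.5 mL, treated 24 h with compound at 200 µM. Supernatant discarded; tumor cells trypsinized, stained with trypan blue and living cells counted in a Neubauer chamber. Proliferation inhibition (%) attributable to Jurkat presence reported; representative of three experiments.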

A549 [11] = experiment: Antiproliferative activity against human A549 cells at 200 uM incubated for 24 hrs in presence of Jurkat T cells by trypan blue staining based Neubauer chamber method relative to control; format: functional; outline: as §3
[12] = biological target: Vascular endothelial growth factor receptor 2 (Homo sapiens) (UniProt P35968)
Chain of Vascular endothelial growth factor receptor 2 (Homo sapiens) (P35968 whole entry): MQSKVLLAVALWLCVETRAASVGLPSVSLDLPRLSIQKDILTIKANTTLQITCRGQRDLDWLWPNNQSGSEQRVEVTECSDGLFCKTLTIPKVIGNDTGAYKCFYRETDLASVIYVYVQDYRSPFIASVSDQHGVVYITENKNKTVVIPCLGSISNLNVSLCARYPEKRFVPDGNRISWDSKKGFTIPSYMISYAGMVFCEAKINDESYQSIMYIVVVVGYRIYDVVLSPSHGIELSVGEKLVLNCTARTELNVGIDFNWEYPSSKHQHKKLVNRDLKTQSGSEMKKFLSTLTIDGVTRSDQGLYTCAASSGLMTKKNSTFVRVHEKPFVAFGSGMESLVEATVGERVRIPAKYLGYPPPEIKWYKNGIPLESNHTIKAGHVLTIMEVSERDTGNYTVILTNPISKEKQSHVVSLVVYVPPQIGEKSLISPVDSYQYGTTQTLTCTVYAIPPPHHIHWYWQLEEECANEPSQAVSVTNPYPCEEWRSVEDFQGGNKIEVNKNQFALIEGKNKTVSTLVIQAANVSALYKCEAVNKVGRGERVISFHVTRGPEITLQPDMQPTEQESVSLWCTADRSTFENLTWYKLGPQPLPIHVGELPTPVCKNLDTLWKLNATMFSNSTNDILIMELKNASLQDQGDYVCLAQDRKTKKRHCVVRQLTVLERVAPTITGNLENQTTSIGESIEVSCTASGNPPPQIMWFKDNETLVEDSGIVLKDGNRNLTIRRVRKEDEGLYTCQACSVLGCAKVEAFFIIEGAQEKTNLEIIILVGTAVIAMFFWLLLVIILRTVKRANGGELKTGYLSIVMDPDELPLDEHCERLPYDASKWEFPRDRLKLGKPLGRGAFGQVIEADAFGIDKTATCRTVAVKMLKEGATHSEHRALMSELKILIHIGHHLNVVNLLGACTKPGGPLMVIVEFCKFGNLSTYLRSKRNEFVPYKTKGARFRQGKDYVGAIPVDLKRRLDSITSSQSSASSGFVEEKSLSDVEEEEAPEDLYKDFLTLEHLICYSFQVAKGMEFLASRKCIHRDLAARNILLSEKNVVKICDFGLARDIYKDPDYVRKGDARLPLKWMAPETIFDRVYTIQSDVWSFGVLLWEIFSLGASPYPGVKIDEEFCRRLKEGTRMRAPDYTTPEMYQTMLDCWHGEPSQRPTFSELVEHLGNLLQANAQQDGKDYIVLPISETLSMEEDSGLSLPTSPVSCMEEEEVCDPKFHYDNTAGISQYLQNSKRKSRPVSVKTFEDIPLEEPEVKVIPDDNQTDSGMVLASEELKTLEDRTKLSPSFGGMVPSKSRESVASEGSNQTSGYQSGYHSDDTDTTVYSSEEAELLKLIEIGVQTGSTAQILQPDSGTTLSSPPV

HMEC-1 [13] = experiment: Effect on VEGFR2 in HMEC1 cells assessed as total VEGFR2 level at 100 uM incubated for 24 hrs by flow cytometric analysis relative to control; format: functional, Homo sapiens
Outline: (§4)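 HMEC-1 cells exposed 24 h to compound at 100 µM. Membrane VEGFR-2 measured on fixed cells stained with Alexa Fluor 647 anti-CD309; total VEGFR-2 measured after Triton X-100 permeabilization before fixation. Read by flow cytometry as % of DMSO control.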

[14] = biological target: Programmed cell death 1 ligand 1 (Homo sapiens) (UniProt Q9NZQ7); experiment: Binding affinity to PDL1 (unknown origin) assessed as change in melting temperature at 100 uM by fluorescence based real time RT-PCR analysis
Chain of Programmed cell death 1 ligand 1 (Homo sapiens) (Q9NZQ7 whole entry): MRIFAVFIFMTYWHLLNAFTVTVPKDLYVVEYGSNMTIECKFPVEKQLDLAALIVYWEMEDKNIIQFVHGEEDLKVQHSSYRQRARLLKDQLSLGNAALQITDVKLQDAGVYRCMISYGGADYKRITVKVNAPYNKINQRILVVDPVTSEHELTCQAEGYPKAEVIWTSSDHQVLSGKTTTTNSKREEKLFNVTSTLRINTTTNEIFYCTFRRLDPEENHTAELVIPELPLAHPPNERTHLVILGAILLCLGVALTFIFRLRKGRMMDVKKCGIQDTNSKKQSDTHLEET

HMEC-1 [15] = experiment: Effect on VEGFR2 in HMEC1 cells assessed as membrane VEGFR2 level at 100 uM incubated for 24 hrs by flow cytometric analysis relative to control; format: functional, Homo sapiens; outline: as §4
A549 [16] = experiment: Effect on VEGFR2 in human A549 cells assessed as total VEGFR2 level at 100 uM incubated for 24 hrs by flow cytometric analysis relative to control; format: functional
A549 [17] = experiment: Effect on VEGFR2 in human A549 cells assessed as membrane VEGFR2 level at 100 uM incubated for 24 hrs by flow cytometric analysis relative to control; format: functional
Outline: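 A549 cells exposed 24 h to compound at 100 µM. Membrane VEGFR-2 stained on fixed cells with Alexa Fluor 647 anti-VEGFR-2; Triton X-100 permeabilization before fixation used for total VEGFR-2. Flow cytometry, % of DMSO control; mean ± SD of three experiments.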

HMEC-1 [18] = experiment: Effect on VEGFR2 in HMEC1 cells assessed as total VEGFR2 level at 10 uM incubated for 24 hrs by flow cytometric analysis relative to control; format: functional, Homo sapiens
Outline: (§5)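 HMEC-1 cells exposed 24 h to compound. Membrane VEGFR-2 measured on fixed cells stained with Alexa Fluor 647 anti-CD309; total VEGFR-2 measured on lysates or permeabilized cells. Read by flow cytometry as % of DMSO control; mean ± SD of three experiments.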

HMEC-1 [19] = experiment: Effect on VEGFR2 in HMEC1 cells assessed as membrane VEGFR2 level at 10 uM incubated for 24 hrs by flow cytometric analysis relative to control; format: functional, Homo sapiens; outline: as §5

| Structure (SMILES) | MAC (HMEC-1 [1]) [µM] | IC50 (HeLa) [µM] | Activity (A549 [2]) [%] | Activity (A549 [3]) [%] | IC50 (HT-29 [4]) [µM] | Activity (A549 [5]) [%] | IC50 (A549 [6]) [µM] | IC50 (MCF7) [µM] | IC50 (HMEC-1 [7]) [µM] | IC50 (HEK293) [µM] | Activity (A549 [8]) [%] | Activity (A549 [9]) [%] | ΔTm [12] [°C] | Activity (HMEC-1 [13]) [%] | ΔTm [14] [°C] | Activity (HMEC-1 [15]) [%] | other results |
| --- | --- | --- | --- | --- | --- | --- | --- | --- | --- | --- | --- | --- | --- | --- | --- | --- | --- |
| COc1ccc(/C=C\c2cccc(NC(=O)Nc3ccccc3Cl)c2)cc1 | 10 | 22 | 61 | 83 | 12 | 177 | 21 | 19 | 33 | 6.5 | 114 |  |  |  |  |  |  |
| COc1ccc(Cc2cn(CCNC(=O)Nc3ccc(Cl)cc3)nn2)cc1 | 400 | > 200 |  | 69 | > 200 |  | > 200 | > 200 | > 200 | > 200 |  | 73 | 5.09 | 102 | 1.93 | 90 | Activity (HT-29 [10]): 84%; Activity (A549 [11]): 16% |
| COc1ccc(CCc2cccc(NC(=O)Nc3cccc(Cl)c3)c2)cc1 | 10 | 16.5 | 95 | 51 | 14 | 98 | > 200 | 8.2 | 50 | 5.3 | 97 | 51 | 4.1 |  | 5.2 |  |  |
| COc1ccc(CCc2cccc(NC(=O)Nc3ccccc3Cl)c2)cc1 | 1 | 69 | 76 | 61 | 20 | 100 | 24 | > 100 | 48 | 90 | 100 | 63 | 16.2 |  | 2.25 |  |  |
| COc1ccc(Cc2cn(CCNC(=O)Nc3ccccc3)nn2)cc1 |  | > 200 |  | 83 | > 200 |  | > 200 | > 200 | > 200 | > 200 |  |  | 10.5 | 105 | 2.1 | 97 |  |
| COc1ccc(Cc2cn(CCNC(=O)Nc3ccc(Br)cc3)nn2)cc1 |  | > 200 |  | >100 | > 200 |  | > 200 | > 200 | > 200 | > 200 |  |  | 2.61 | 55 | 8.74 | 40 | Activity (A549 [16]): 61%; Activity (A549 [17]): 70% |
| COc1ccc(Cc2cn(CCNC(=O)Nc3ccc(C)cc3)nn2)cc1 |  | > 200 |  | 66 | > 200 |  | > 200 | > 200 | > 200 | > 200 |  | 70 | 3.68 | 90 | 3.09 | 97 | Activity (HT-29 [10]): 22%; Activity (A549 [11]): 6% |
| COc1ccc(/C=C/c2cccc(NC(=O)Nc3ccccc3Cl)c2)cc1 | 10 | > 100 | 42 | 74 | 47 | 42 | 61 | > 100 | > 100 | 57 | 109 |  | 10.2 |  | 5.09 |  | Activity (HMEC-1 [18]): 121%; Activity (HMEC-1 [19]): 76% |
